Screens as filed in PubChem BioAssay.
A selection: hits, their analogues and other compounds. The true share with any hit is near 1.8%.
CHRM4 PAM = positive allosteric modulators of human muscarinic M4 receptor | P08173 | CHO-K1 hM4/Gqi5, Fluo-8 calcium fluorescence, ACh EC20; 0% = ACh EC20, 100% = maximal ACh | activation, % at 3 µM | 360,000 compounds, 0.4% hits;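 active means activation above its plate's cutoff, the mean activation of sample wells plus 3 SD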
CHRM5 PAM = potentiates acetylcholine response at human M5 receptor; CHO-K1 hM5, Fluo-8 calcium, ACh EC20 PAM; 0% = ACh EC20, 100% = ACh EC100; activation, % at 3 µM; 360,000 compounds, 0.3% hits;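 active means activation above the run cutoff, the mean activation of all test compounds plus 3 SD, cut at about 18% in these data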
Target sequence (P08912 whole entry, looked up): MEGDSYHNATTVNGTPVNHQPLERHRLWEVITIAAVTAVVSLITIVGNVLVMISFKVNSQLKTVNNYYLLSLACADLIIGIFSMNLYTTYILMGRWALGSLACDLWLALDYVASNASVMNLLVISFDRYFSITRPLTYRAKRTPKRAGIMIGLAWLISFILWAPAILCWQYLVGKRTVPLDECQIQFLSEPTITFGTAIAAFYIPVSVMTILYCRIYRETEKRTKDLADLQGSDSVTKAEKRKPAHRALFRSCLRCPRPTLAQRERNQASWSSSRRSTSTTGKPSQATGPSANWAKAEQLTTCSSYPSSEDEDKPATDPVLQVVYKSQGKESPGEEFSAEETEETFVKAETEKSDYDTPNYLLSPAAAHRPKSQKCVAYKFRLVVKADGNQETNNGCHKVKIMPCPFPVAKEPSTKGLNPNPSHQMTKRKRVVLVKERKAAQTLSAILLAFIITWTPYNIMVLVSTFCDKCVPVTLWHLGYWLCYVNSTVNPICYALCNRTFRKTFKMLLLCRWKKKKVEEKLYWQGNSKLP
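Measured by: Fluo-8 calcium fluorescence; material: human M5 receptor in CHO-K1 cells; schedule: Post-acetylcholine fluorescence recording 140 s; benchmarks: low control EC20 acetylcholine (0%), high control EC100 acetylcholine (100%); read-out: Max/basal fluorescence ratio as % of EC20–EC100 ACh window; compound: single dose, 3 µM nominal final test concentration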
M4 ag = CHRM4 agonism in calcium assay. P08173. activation, % at 3 µM. CHO-K1 hM4/Gqi5, Fluo-8 calcium fluorescence; vehicle 0%, full acetylcholine response 100%. 360,000 compounds, 0.14% hits;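 active means activation above the run mean over all test wells plus 3 SD, cut at about 32% in these data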;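 further: peak over basal fluorescence ratio per well then scaled between controls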
M4 antag = blocks acetylcholine activation of human M4 receptor. P08173. CHO-hM4 cells, ACh EC80, Fluo-8 calcium fluorescence. inhibition, % at 3 µM. 360,000 compounds, 0.73% hits. AID 624125;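 active means inhibition above its plate's cutoff, the mean inhibition of sample wells plus 3 SD, cut at about 27% in these data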
M5 ag = CHRM5 agonism in calcium assay | activation, % at 3 µM | CHO-K1 hM5 cells, Fluo-8 calcium fluorescence; 0% DMSO wells, 100% maximal acetylcholine response | 360,000 compounds, 0.19% hits | P08912 | AID 624037;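 active means activation above the run's mean over test compounds plus 3 SD, cut at about 23% in these data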;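 further: signal is peak over basal fluorescence ratio across the kinetic read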
CHRM5 antagonist = antagonists of human muscarinic M5 receptor (CHRM5). P08912. CHO-hM5 cells, Fluo-8 calcium fluorescence, ACh EC80. inhibition, % at 3 µM. 360,000 compounds, 0.59% hits;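 active means inhibition above a per-plate cutoff, the mean of that plate's test compounds plus 3 SD, cut at about 27% in these data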
Large screens that a line does not name were inactive.

CCCCC(c1nc2ccccc2[nH]1)n1c(=O)c(-c2ccccc2)nc2cc(C)c(C)cc21 (stereo unspecified)	CHRM4 PAM 21
CN1/C(=C\C(=O)c2ccco2)C(C)(C)c2ccccc21	M4 antag 37.5, CHRM5 antagonist 43.6
COc1ccc(Cn2nnnc2C(CC(C)C)N2CCC(C(N)=O)CC2)cc1 (stereo unspecified)	CHRM5 PAM 21.4
CC(C)N(C(=O)CSc1nc2c([nH]1)c(=O)n(C)c(=O)n2C)c1ccccc1	CHRM4 PAM 16.9
S=C(NCc1ccco1)Nc1ccc(Cl)c(Cl)c1	none
Cc1nc2sc(C(=O)c3ccccc3)c(N)c2c(C)c1C	M4 ag 68.6, M4 antag 67.2
O=C(COc1ccc(Cl)cc1)N1CCN(C(=O)c2cccs2)CC1	none
O=C(Nc1ccncc1)c1ccc2c(c1)C(=O)N(C1CCCCC1)C2=O	M4 antag 42, CHRM5 antagonist 31
CC1=NN(C(=S)Nc2ccccc2)C(C)(C)C1	CHRM5 PAM 19
CC(C)N(Cc1nccn1C)C(=O)CC1C(=O)NCCN1Cc1ccc(F)cc1 (stereo unspecified)	none
COc1ccc(CCN2C(=O)CC(Sc3ncccc3C(=O)O)C2=O)cc1OC (stereo unspecified)	CHRM4 PAM 32.5, CHRM5 PAM 25.8
COc1cccc2c1C(=O)c1c(O)c3c(c(O)c1C2=O)CC(O)(C(=O)CO)CC3OC1CC(N(C)C)C(O)C(C)O1 (stereo unspecified)	M5 ag 55, CHRM5 antagonist 35
Cn1c(COc2ccccc2O)[n+](C)c2ccccc21	none
c1ccc2oc(-c3ccc(Nc4nc(N5CCOCC5)nc(N5CCOCC5)n4)cc3)nc2c1	none
COc1ccc(CNC(=O)C2CCC(CNC(=O)[C@@H]3Cc4ccccc4CN3)CC2)cc1 (stereo partly specified)	none
S=C1NCN(Cc2ccco2)CN1	CHRM5 PAM 23
CCOC(=O)C1CCN(c2cc3c(cc2NC(=O)c2ccccc2Cl)n(C)c(=O)n3C)CC1	none
O=C(CN1C(=O)C(=O)c2ccccc21)NCCc1ccccc1	none
COc1ccc(C(=O)NC(=S)Nc2ccc(N3CCN(C(C)=O)CC3)cc2)cc1[N+](=O)[O-]	none
COc1ccc(N2C(=O)c3cccc4cccc(c34)C2=O)cc1	none
COc1ccc(S(=O)(=O)N(C)C[C@H]2Oc3c(NC(=O)Nc4c(C)noc4C)cccc3C(=O)N([C@@H](C)CO)C[C@H]2C)cc1	none
Cc1cc(-c2nnc(SCC(=O)Nc3ccc(C)c(C)c3)n2N)n[nH]1	CHRM5 PAM 21
CCOC(=O)CNC1CC(=O)N(c2ccc(Br)cc2)C1=O (stereo unspecified)	CHRM5 PAM 21
O=C(N/N=C/C=C/c1ccccc1)C1CC1c1ccccc1 (stereo unspecified)	CHRM4 PAM 17
Cc1cc(C)c2c(N)c(C(=O)NCc3ccco3)sc2n1	CHRM4 PAM 50.0
O=C(CCSc1ccc(F)cc1)NNC(=O)c1ccccc1Cl	none
COc1ccc(C(=O)Nc2cc(Cl)ccc2C(=O)O)cc1	CHRM5 PAM 20
CN1/C(=C\C(=O)COC(=O)c2ccco2)C(C)(C)c2ccccc21	none
O=C(COC(=O)CN1C(=O)c2ccccc2C1=O)Nc1cccc(F)c1	none
Cc1cccc(NS(=O)(=O)c2cc(C(=O)N3CCOCC3)ccc2Cl)c1	none
CCOC(=O)c1c(C)[nH]c(C(=O)OC(C)C(=O)NC2(C#N)CCCCC2)c1C (stereo unspecified)	none
CNCC/C=C1/c2ccccc2CSc2ccccc21	M4 antag 42.8, CHRM5 antagonist 80.8
Cc1c(N=NC2=C(O)CC(C)(C)CC2=O)cc2c(c1[N+](=O)[O-])C(C)(C)CC2(C)C	CHRM5 PAM 23.1
CC(=O)Nc1ccc(-c2csc(Nc3cc(C)ccn3)n2)cc1	none
CC(C)CNC(=O)c1cccc(NC(=O)COc2ccc([N+](=O)[O-])cc2)c1	none
CCCCC(CC)CO (stereo unspecified)	none
CCOc1ccc(NS(=O)(=O)c2ccc(NC(=S)NC(=O)CC(C)C)cc2)cc1	none
Cc1ccc(S(=O)(=O)NCC2CCCO2)cc1 (stereo unspecified)	none
O=C1C=C(NNC(=O)c2ccncc2)CC(c2ccccc2)C1 (stereo unspecified)	M5 ag 33
CCN(CC)c1ccc(C=Nc2cc(C)ccc2C)c(O)c1	CHRM4 PAM 25
COc1ccc(NC(=O)COC(=O)CC2CCCC2)cc1Cl	none
COc1ccc2nc(NC(=O)CS(=O)(=O)c3ccc(C)cc3)sc2c1	none
OCCCNc1ncnc2c1ncn2[C@H]1CN(Cc2ccc(-c3ccccc3)cc2)C[C@@H](CO)O1	none
CC(Sc1nnc(-c2cccs2)n1-c1ccccc1)C(=O)NCc1ccco1 (stereo unspecified)	none
Cc1cn(C(C)C)c(=O)n(-c2ccccc2)c1=O	none
CCCCCOc1ccc(C(=O)CCC(=O)Nc2ccc(NC(C)=O)cc2)cc1	none
c1ccc(CN2CCC(Nc3ncnc4sccc34)CC2)cc1	none
COc1cc(/C=N/NC(=O)C2=NNC(=O)C2C)ccc1O (stereo unspecified)	none
CC(C)(C)n1nnnc1C(c1cccs1)N1CCN(Cc2ccccc2)CC1 (stereo unspecified)	none
CCN(CC)c1ccc2cc(C(=O)c3cccs3)c(=O)oc2c1	M4 ag 64.8, M4 antag 33.3, M5 ag 51.9, CHRM5 antagonist 38.8
COc1ccc(-c2csc3ncn(-c4ccccc4OC)c(=O)c23)cc1OC	CHRM4 PAM 30.0
Cc1cc2oc(C(=O)NCc3ccccc3)cc(=O)c2cc1C	M4 antag 98, CHRM5 antagonist 97
Cc1csc(C(=O)O)c1-c1c(C)csc1C(=O)O	CHRM4 PAM 22.9
O=c1[nH]cc(S(=O)(=O)N2CCN(c3ccccc3F)CC2)c(=O)[nH]1	none
COc1ccc(NC(=O)c2cc(-c3ccccn3)nc3ccccc23)c(OC)c1	CHRM5 antagonist 27.4
Cn1c(N)c(C(=O)CSc2nc3ccccc3c(=O)n2CCCN2CCOCC2)c(=O)n(C)c1=O	none
CCN(CC(=O)Nc1ccccc1OC)C(=O)c1ccc(N(C)S(=O)(=O)c2ccc(C)cc2)cc1	CHRM5 antagonist 97.8
CCCS(=O)(=O)n1nc(-c2ccc(OC)cc2)cc1N	M4 antag 31
CN1CCS/C1=C\C=C1/SC(=S)N(CC(=O)O)C1=O	M5 ag 48.6
CC(=O)c1sc2nc(C)cc(C)c2c1N	none
